A selection: hits, their analogues and other compounds. The true share with any hit is near 2.3%.
Diaphorase act – activates diaphorase or chemically reduces, flagging diaphorase assay artifacts; AID 1229; Diaphorase/resazurin coupled assay, resorufin fluorescence, 16 min; stronger effect = higher value; 1 = vehicle wells, 0 = NADH-free wells; activation factor at 20 µM; actives 0.005% (n = 190,000);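 active = diaphorase activity raised at least twofold by the compound at 20 µM; inactive = activation factor below 2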
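Test system: Clostridium kluyveri diaphorase, purified enzyme; input: enzyme 0.07 U/mL final; buffer or medium: 50 mM HEPES pH 7.4 with 4.542 mM MgCl2, 0.005% Tween 20; also added: 0.114 mM NADH and 0.1 mM resazurin, final amounts; schedule: 16 min enzyme reaction, ambient temperature; technique: fluorescence of resorufin, 544 nm excitation, 590 nm emission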
G6PDH counter – counter-screen for G6PDH assay hits: L. mesenteroides G6PDH inhibition; Purified L. mesenteroides G6PDH, diaphorase/resazurin coupled fluorescence, 45 min; inhibition, % at 5 µM; actives 0.12% (n = 200,000); AID 1020; in the data active = inhibition above about 50%
FLuc stim CS – firefly luciferase counter-screen for stimulation assays | P08659 | ATPlite luciferase biochemical, luminescence, 10 min; 0 = ATP-free wells, 1 = DMSO control | activation factor at 10 µM | 200,000 tested, under 10 active;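 active = luciferase activation factor, scaled between plate controls, of at least 2 with compound at 10 µM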
Target sequence (P08659 whole entry, looked up): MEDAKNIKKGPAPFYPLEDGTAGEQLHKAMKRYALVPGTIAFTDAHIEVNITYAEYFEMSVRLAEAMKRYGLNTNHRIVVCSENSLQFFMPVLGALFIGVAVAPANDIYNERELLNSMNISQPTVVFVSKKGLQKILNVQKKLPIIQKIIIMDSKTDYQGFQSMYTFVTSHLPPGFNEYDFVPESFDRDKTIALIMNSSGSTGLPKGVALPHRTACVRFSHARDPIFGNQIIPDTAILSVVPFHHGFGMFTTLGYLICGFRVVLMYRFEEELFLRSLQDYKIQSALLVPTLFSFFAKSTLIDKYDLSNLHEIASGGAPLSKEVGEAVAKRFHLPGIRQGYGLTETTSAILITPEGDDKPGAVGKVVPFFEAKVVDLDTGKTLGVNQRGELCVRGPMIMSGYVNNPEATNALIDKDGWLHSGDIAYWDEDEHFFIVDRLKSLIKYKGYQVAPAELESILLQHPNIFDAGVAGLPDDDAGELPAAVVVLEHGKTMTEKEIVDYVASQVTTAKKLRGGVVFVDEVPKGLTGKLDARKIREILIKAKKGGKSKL
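Material: luciferase plus luciferin reagent, cell-free. Medium: PBS buffer for ATP. Also added: ATP substrate, dispensed from a 10.24 µM working solution in PBS. Doses: test compounds dosed from 2 mM stocks in 100% DMSO. Incubation: 10 min post-reagent at room temperature. Technique: light output (luminescence). Read-out basis: luminescence gain marking luciferase activators.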
Diaph inh CS – inhibits diaphorase or chemically oxidizes, flagging diaphorase assay artifacts | diaphorase resazurin-to-resorufin fluorescence, NADH, 16 min; bacterial (C. kluyveri) enzyme, not human | inhibition, % at 20 µM | actives 0.69% (n = 190,000) | AID 1217;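 active = primary screen inhibition at 20 µM above a set limit, cut at about 50% in these data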;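 also: plate controls were DMSO with full reaction for no effect and wells lacking NADH for full effect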
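material = Clostridium kluyveri diaphorase enzyme | amount = 0.14 U/mL diaphorase, enzyme working solution | schedule = incubation 16 min, room temperature | detection = fluorescence of resorufin formed from resazurin, Ex 544/Em 590 nm | benchmarks = positive control minus NADH, DMSO neutral control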
FLuc inh counter – inhibits firefly luciferase, flagging false hits in luciferase inhibition screens | P08659 | ATPLite firefly luciferase biochemical luminescence, 10 min | inhibition, % at 10 µM | actives 1.5% (n = 200,000) | AID 1006;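 active = inhibition above about 50% when tested at 10 µM, limit read from the data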
An asterisk follows results filed as active; x = no result given.

SMILES	Diaphorase act	G6PDH counter	FLuc stim CS	Diaph inh CS	FLuc inh counter
O=C(Nc1nc(=O)c2ccccc2s1)c1ccc(Cl)cc1	0.9	-27	0.6	6	43
CC(C)c1ncc(C(O)c2cccc3ccccc23)n1C (configuration not stated)	0.9	11	1.1	9	-6
COc1cc(CNc2ccc3c(c2)CCC3)cc(OC)c1O	0.4	-42	1	56*	-4
c1ccc(-c2cn3nc4c(nc3n2)CCCC4)cc1	0.9	7	0.1	11	86*
COc1ccc(-c2csc(NC(=O)COC(=O)C3=COCCO3)n2)cc1	1	0	1	-1	-4
COc1ccc(N/C=C\C(=O)c2ccc3c(c2)OCO3)cc1OC	0.9	6	0.4	9	60*
N#CCCn1cc(/C=C2\NC(=S)N(c3ccccc3)C2=O)c(-c2ccc(F)cc2)n1	0.2	16	1.1	85*	-6
CN(C)c1ccc(-c2nnc(-c3cccs3)o2)cc1	0.9	-2	0.3	6	72*
COc1ccc(-c2csc(NCc3ccco3)n2)cc1	0.8	-7	0.3	16	72*
Cc1c(NC(=O)C(=O)/C=C(\O)c2ccc(Br)cc2)c(=O)n(-c2ccccc2)n1C	0.7	-14	1	26	-4
CN(C)/C=C/C(=O)c1cnc(-c2ccccc2)s1	0.9	3	0.6	10	39
O=C(COc1ccc(Cl)cc1Cl)Nn1c(=S)[nH]c2ncccc2c1=O	0.5	-22	1	50*	-4
COc1ccc(F)cc1S(=O)(=O)Nc1ccc(C)cc1	1	-5	1.1	-2	-7
O=C(N/N=C/c1ccc(Br)s1)c1ccccn1	0.8	1	0.3	16	66*
Cc1ccc(C(=O)Nc2ncc(Cc3ccc(F)cc3)s2)o1	0.8	5	0.4	21	62*
Nc1ccc(-c2nc3ccc(N)cc3[nH]2)cc1	0.9	5	0.5	11	52*
CCN=c1scc(C)n1/N=C/c1ccc(O)c(O)c1O	0.2	36	0.2	79*	76*
CSc1cccc(NC(=O)c2ccccn2)c1	1	1	0.5	2	51*
COc1ccc(/C=N/Nc2ncnc3sc4c(c23)CCCC4)cc1OC	0.9	-18	0.9	12	13
Cc1cccn2cc(-c3ccc(Cl)cc3)nc12	0.9	7	0.4	14	63*
O=C(Nc1sc2c(c1C(=O)O)CCCCC2)c1cccs1	0.8	3	0.2	17	84*
CC1=NNC(=O)C1CCC(=O)N/N=C/C(Br)=C/c1ccccc1 (configuration not stated)	1	-6	1	0	3
O=C(NCCc1ccc(F)cc1)C1CCCCC1	0.9	7	1	13	-2
CCCC[n+]1c(C)sc2ccc(C)cc21	0.3	13	1.1	66*	-7
COc1ccc([N+](=O)[O-])cc1NC(=O)c1ccc(N(Cc2ccccc2Cl)S(C)(=O)=O)cc1	0.8	-14	1	22	-4
SMILES	Diaphorase act	G6PDH counter	FLuc stim CS	Diaph inh CS	FLuc inh counter
COc1cc2c(cc1NC(=O)C(C)Sc1ccc(NC(C)=O)cc1)oc1ccccc12 (configuration not stated)	0.2	-22	1.1	82*	-6
O=C(Nc1ccc(N2CCCC(O)C2)cc1)c1snc2c(=O)[nH]cnc12 (configuration not stated)	0.9	3	0.3	13	66*
CCC(=O)Nc1ccc(N2CCN(S(C)(=O)=O)CC2)cc1	0.9	7	1	6	-4
CCOC(=O)c1ccc(OCC(=O)c2ccc(O)cc2O)cc1	0.8	2	0.4	21	59*
CC1C/C(=N/Nc2nc3ccccc3[nH]2)CC(C)(C)C1 (configuration not stated)	0.9	-5	0.9	7	5
Oc1[nH]c2ccccc2c1N=Nc1nc2ccccc2s1	0.9	1	0.5	13	54*
COc1ccc(S(=O)(=O)N(CC(=O)N/N=C/c2cccs2)c2cc(C)cc(C)c2)cc1OC	0.7	-7	1	31	-1
CCCOc1ccc(CSc2nc3ccccc3[nH]2)cc1	0.9	6	0.4	14	64*
CN(C)S(=O)(=O)c1cc(NC(=O)CN2CCN(c3ccccc3O)CC2)ccc1Cl	0.8	0	1.1	18	-7
O=C(O)c1ccccc1NS(=O)(=O)c1ccc(NNC(=S)Nc2ccc(OC(F)F)cc2)c([N+](=O)[O-])c1	0.3	7	0.9	67*	7
CC1=CN2C(=N)/C(=C/c3ccc(C)o3)C(=O)N=C2S1	1	-15	0.2	0	80*
O=C(CCn1c(=O)c2ccccc2n(Cc2ccccc2)c1=O)NCc1ccc2c(c1)OCO2	1	6	1	3	-4
CCOc1ccccc1OCC(=O)NN1Cc2ccccc2C1=N	0.9	1	1	12	-4
CCOC(=O)c1sc(NC(=O)c2ccc(S(=O)(=O)N(C)C)cc2)cc1C	1	4	1	-1	-4
Cc1ccc2[nH]c(=O)c(C(c3nnnn3C3CCCC3)N3CCCc4ccccc43)cc2c1 (configuration not stated)	0.4	0	1	62*	-4
Cc1cc(C)c(C)c(S(=O)(=O)N2CCN(CC(=O)Nc3ccc([N+](=O)[O-])cc3)CC2)c1C	0.9	8	1	13	-4
CC(=O)Nc1cccc(-c2cn3ccc(C)cc3n2)c1	1.1	15	0.2	-11	76*
O=C1NC(=O)C2(COC(c3ccncc3)OC2)S1 (configuration not stated)	1	9	1	2	-2
O=C(O)COc1ccccc1C(Nc1ccccn1)c1cc(Cl)c2cccnc2c1O (configuration not stated)	0.5	17	1	51*	-2
COC(=O)C1C(=O)c2c([nH]c(C(=O)OC3CCCC3)c2C)CC1C (configuration not stated)	0.8	8	0.4	19	56*
CCc1ccc(-c2cc(C(=O)Nn3cnnc3)c3ccccc3n2)cc1	1	8	0	0	98*
O=[N+]([O-])c1cc(O)c2ncccc2c1	0.5	43	1	52*	-1
COC(=O)c1ccc(OCC(=O)c2ccc(C)c(C)c2)cc1	0.9	2	1	14	2
O=C(Cc1csc(N2CCOCC2)n1)N/N=C/c1ccc(O)c(O)c1O	0.2	-2	0.9	83*	5
CN(C)c1ccnc(N(Cc2ccccc2)Cc2ccccc2)c1C#N	0.8	-3	1	25	-3
CC1(C)SCC2C(=O)N3C(CSC3(C)C)C(=O)N21 (configuration not stated)	0.8	-4	1.1	17	-7
COc1ccc(C(=O)Nc2ccc3cn[nH]c3c2)c(OC)c1	1	5	0.7	-2	31

High-throughput results from PubChem BioAssay.
